From ChEMBL document CHEMBL1153223, “One pot synthesis and SAR of some novel 3-substituted 5,6-diphenyl-1,2,4-triazines as antifungal agents” (2010) come the findings set out here.

A word on the MIC: it is the lowest concentration that inhibits growth of the organism.

In brackets after ≈: the same amount, converted by molar mass. Activity calls are given as the source filed them. The calls are words filed in the database; no cut-off is given here.

One assay deals with Candida albicans. Nature of the assay: Antifungal activity against Candida albicans NCIM 347 by standard agar plate method. The assay is classed as functional. The procedure, abridged:
(§1)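 Read-out was the minimum inhibitory concentration (MIC) on agar plates, with miconazole and fluconazole run as reference antifungal standards.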

For assay [1], the system named is Fusarium oxysporum. Nature of the assay: Antifungal activity against Fusarium oxysporum NCIM 1332 by standard agar plate method. The format is functional. The procedure, abridged:
as §1

Assay [2] has as its system Aspergillus niger. The assay is described as follows: Antifungal activity against Aspergillus niger NCIM 1196 by standard agar plate method. The assay is classed as functional. The procedure, abridged: as §1
The test system of assay [3] is Aspergillus flavus. Nature of the assay: Antifungal activity against Aspergillus flavus NCIM 539 by standard agar plate method. The format is functional. The procedure, abridged: as §1
For assay [4], the system named is Cryptococcus neoformans. The assay is described as follows: Antifungal activity against Cryptococcus neoformans NCIM 576 up to 200 ug/mL by standard agar plate method. The assay is classed as functional, organism-based. The procedure, abridged: as §1
The subject of assay [5] is Cryptococcus neoformans. Nature of the assay: Antifungal activity against Cryptococcus neoformans NCIM 576 by standard agar plate method. The format is functional. The procedure, abridged: as §1
Assay [6] has as its system Fusarium oxysporum. The assay is described as follows: Antifungal activity against Fusarium oxysporum NCIM 1332 up to 200 ug/mL by standard agar plate method. The assay is classed as functional, organism-based. The procedure, abridged:
as §1

Assay [7] deals with Aspergillus niger. The assay is described as follows: Antifungal activity against Aspergillus niger NCIM 1196 up to 200 ug/mL by standard agar plate method. The assay is classed as functional, organism-based. The procedure, abridged:
as §1

For assay [8], the system named is Aspergillus flavus. Nature of the assay: Antifungal activity against Aspergillus flavus NCIM 539 up to 200 ug/mL by standard agar plate method. The assay is classed as functional, organism-based. The procedure, abridged: as §1

In the case of `CCC(=O)N1CCC(n2cc(-c3nnc(-c4ccccc4)c(-c4ccccc4)n3)nn2)CC1`, the MIC in the assay on Candida albicans is 50 µg/mL (≈ 114 µM); against Fusarium oxysporum [1] it was 50 µg/mL (≈ 114 µM); in the assay with Aspergillus niger [2], 20 µg/mL (≈ 45.5 µM); in the assay on Aspergillus flavus [3] it was 20 µg/mL (≈ 45.5 µM). The MIC entry in the assay with Cryptococcus neoformans [4] was “inactive”.
Turning to `c1ccc(-c2nnc(-c3cn(C4CCNCC4)nn3)nc2-c2ccccc2)cc1`, the MIC stood at 30 µg/mL (≈ 78.2 µM) against Candida albicans; 40 µg/mL (≈ 104 µM) in the assay on Fusarium oxysporum [1]; 42.5 µg/mL (≈ 111 µM) with Aspergillus niger [2]; 37.5 µg/mL (≈ 97.8 µM) against Aspergillus flavus [3]; 45 µg/mL (≈ 117 µM) against Cryptococcus neoformans [5].
As to `CC(=O)N1CCC(n2cc(-c3nnc(-c4ccccc4)c(-c4ccccc4)n3)nn2)CC1`, the MIC against Candida albicans is 35 µg/mL (≈ 82.3 µM); in the assay on Fusarium oxysporum [1], 40 µg/mL (≈ 94 µM); in the assay on Aspergillus niger [2] it was 20 µg/mL (≈ 47 µM); in the assay with Aspergillus flavus [3], 20 µg/mL (≈ 47 µM). For the same compound, the MIC entry with Cryptococcus neoformans [4] was “inactive”.
As for `OC(Cn1cncn1)(Cn1cncn1)c1ccc(F)cc1F` [FLUCONAZOLE], the MIC was 5 µg/mL (≈ 16.3 µM) against Candida albicans; 5 µg/mL (≈ 16.3 µM) against Fusarium oxysporum [1]; 10 µg/mL (≈ 32.7 µM) against Aspergillus niger [2]; 5 µg/mL (≈ 16.3 µM) in the assay with Aspergillus flavus [3]; 5 µg/mL (≈ 16.3 µM) in the assay on Cryptococcus neoformans [5].
With `Clc1ccc(COC(Cn2ccnc2)c2ccc(Cl)cc2Cl)c(Cl)c1` (stereo not given) [MICONAZOLE], the MIC in the assay with Candida albicans is 25 µg/mL (≈ 60.1 µM); in the assay on Fusarium oxysporum [1], 25 µg/mL (≈ 60.1 µM); against Aspergillus niger [2], 12.5 µg/mL (≈ 30 µM); with Aspergillus flavus [3], 12.5 µg/mL (≈ 30 µM); against Cryptococcus neoformans [5], 25 µg/mL (≈ 60.1 µM).
`CC(C)(C)OC(=O)N1CCC(n2cc(-c3nnc(-c4ccccc4)c(-c4ccccc4)n3)nn2)CC1`: the figures for the MIC with Candida albicans, in the assay with Aspergillus flavus [3] and against Cryptococcus neoformans [5] were 70 µg/mL (≈ 145 µM), 55 µg/mL (≈ 114 µM) and 100 µg/mL (≈ 207 µM), respectively. Moreover, the MIC result in the assay on Fusarium oxysporum [6] and with Aspergillus niger [7] was “inactive” each time.
Consider `CCN1CCC(n2cc(-c3nnc(-c4ccccc4)c(-c4ccccc4)n3)nn2)CC1`, for which the MIC stood at 25 µg/mL (≈ 60.8 µM) in the assay with Candida albicans; 25 µg/mL (≈ 60.8 µM) in the assay with Fusarium oxysporum [1]; 12.5 µg/mL (≈ 30.4 µM) against Aspergillus niger [2]; 12.5 µg/mL (≈ 30.4 µM) in the assay with Aspergillus flavus [3]; 35 µg/mL (≈ 85.1 µM) against Cryptococcus neoformans [5].
Regarding `c1ccc(CN2CCC(n3cc(-c4nnc(-c5ccccc5)c(-c5ccccc5)n4)nn3)CC2)cc1`, the MIC came to 40 µg/mL (≈ 84.5 µM) in the assay with Candida albicans, 60 µg/mL (≈ 127 µM) in the assay on Fusarium oxysporum [1] and 95 µg/mL (≈ 201 µM) with Aspergillus niger [2]. In addition, the MIC entry in the assay with Aspergillus flavus [8] and in the assay on Cryptococcus neoformans [4] was “inactive” throughout.
Regarding `CCCC(=O)N1CCC(n2cc(-c3nnc(-c4ccccc4)c(-c4ccccc4)n3)nn2)CC1`, the MIC was 62.5 µg/mL (≈ 138 µM) with Candida albicans; 65 µg/mL (≈ 143 µM) against Fusarium oxysporum [1]; 40 µg/mL (≈ 88.2 µM) against Aspergillus niger [2]; 35 µg/mL (≈ 77.2 µM) against Aspergillus flavus [3]; 75 µg/mL (≈ 165 µM) in the assay on Cryptococcus neoformans [5].
Consider `O=C(c1ccc(Cl)cc1)N1CCC(n2cc(-c3nnc(-c4ccccc4)c(-c4ccccc4)n3)nn2)CC1`, for which the MIC came out at 25 µg/mL (≈ 47.9 µM) in the assay on Candida albicans; 25 µg/mL (≈ 47.9 µM) against Fusarium oxysporum [1]; 12.5 µg/mL (≈ 23.9 µM) with Aspergillus niger [2]; 15 µg/mL (≈ 28.7 µM) against Aspergillus flavus [3]; 30 µg/mL (≈ 57.5 µM) against Cryptococcus neoformans [5].
`O=C(c1ccccc1)N1CCC(n2cc(-c3nnc(-c4ccccc4)c(-c4ccccc4)n3)nn2)CC1`: the MIC against Candida albicans came to 30 µg/mL (≈ 61.5 µM); with Fusarium oxysporum [1] it was 30 µg/mL (≈ 61.5 µM); against Aspergillus niger [2] it was 15 µg/mL (≈ 30.8 µM); against Aspergillus flavus [3] it was 17.5 µg/mL (≈ 35.9 µM); with Cryptococcus neoformans [5] it was 55 µg/mL (≈ 113 µM).
Regarding `Cc1ccc(S(=O)(=O)N2CCC(n3cc(-c4nnc(-c5ccccc5)c(-c5ccccc5)n4)nn3)CC2)cc1`, the MIC with Candida albicans was 90 µg/mL (≈ 167 µM); against Fusarium oxysporum [1], 100 µg/mL (≈ 186 µM); in the assay on Aspergillus niger [2], 47.5 µg/mL (≈ 88.3 µM); against Aspergillus flavus [3], 35 µg/mL (≈ 65.1 µM); in the assay on Cryptococcus neoformans [5], 150 µg/mL (≈ 279 µM).
The matching figures for `CN1CCC(n2cc(-c3nnc(-c4ccccc4)c(-c4ccccc4)n3)nn2)CC1`: 25 µg/mL (≈ 62.9 µM), 30 µg/mL (≈ 75.5 µM), 12.5 µg/mL (≈ 31.4 µM), 17.5 µg/mL (≈ 44 µM) and 25 µg/mL (≈ 62.9 µM).
In the case of `CS(=O)(=O)N1CCC(n2cc(-c3nnc(-c4ccccc4)c(-c4ccccc4)n3)nn2)CC1`, the MIC against Candida albicans was found to be 50 µg/mL (≈ 108 µM); in the assay with Fusarium oxysporum [1] it was 60 µg/mL (≈ 130 µM); against Aspergillus flavus [3] it was 30 µg/mL (≈ 65 µM). For the same compound, the MIC entry in the assay on Cryptococcus neoformans [4] and in the assay on Aspergillus niger [7] was “inactive” each time.
